The record followed here is ChEMBL document CHEMBL4732169, “Design and synthesis of mycobacterial pks13 inhibitors: Conformationally rigid tetracyclic molecules” (Eur J Med Chem, 2021).

Holding throughout (assay type): functional
Test [1] has as its system Mycobacterium tuberculosis. Briefly: Antitubercular activity against extensively drug resistance Mycobacterium tuberculosis R506 XDR by MABA. A digest of the protocol: (§1)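 Microplate alamar blue assay (MABA) against each Mtb strain, either H37Rv or a clinical isolate (drug-susceptible, MDR or XDR). MIC taken as the lowest concentration giving at least 90% reduction of the bacterial growth signal. Each value is the average of three individual measurements.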
In general terms: Alamar Blue is a resazurin reagent that responds to reducing activity.

For test [2], the system named is Mycobacterium tuberculosis. The test is described as follows: Antitubercular activity against isoniazid/rifampin/levofloxacin/ofloxacin/kanamycin extensively drug resistance Mycobacterium tuberculosis TF274 XDR by MABA assay. A digest of the protocol:
as §1

For test [3], the system named is Mycobacterium tuberculosis. The test is described as follows: Antitubercular activity against multi drug resistance Mycobacterium tuberculosis V2475 by MABA assay. A digest of the protocol:
as §1

The subject of test [4] is Mycobacterium tuberculosis. Briefly: Antitubercular activity against isoniazid/rifampin resistance Mycobacterium tuberculosis KZN494 by MABA assay. A digest of the protocol: as §1

SMILES strings stand for the structures. Values after ≈ are worked out from the molar mass of the structure shown.

As to `O=c1[nH]c2cc(O)ccc2c2oc3ccc(O)c(CN4CCCCC4)c3c12`, the “MIC=<90” value came to 0.0156 µg/mL (≈ 0.0428 µM) in test [1], 0.0156 µg/mL (≈ 0.0428 µM) in test [2], 0.0625 µg/mL (≈ 0.172 µM) in test [3] and 0.0313 µg/mL (≈ 0.0859 µM) in test [4].
For the compound `NNC(=O)c1ccncc1` [ISONIAZID], the “MIC=<90” value was determined as 8 µg/mL (≈ 58.3 µM) in test [1], 8 µg/mL (≈ 58.3 µM) in test [2], 16 µg/mL (≈ 117 µM) in test [3] and 16 µg/mL (≈ 117 µM) in test [4].
With `NC[C@H]1O[C@H](O[C@H]2[C@H](O)[C@@H](O[C@H]3O[C@H](CO)[C@@H](O)[C@H](N)[C@H]3O)[C@H](N)C[C@@H]2N)[C@H](O)[C@@H](O)[C@@H]1O` [KANAMYCIN], the “MIC=<90” value was >128 µg/mL in test [1], >128 µg/mL in test [2], 2 µg/mL (≈ 4.13 µM) in test [3] and 2 µg/mL (≈ 4.13 µM) in test [4].
As for `C[C@H]1COc2c(N3CCN(C)CC3)c(F)cc3c(=O)c(C(=O)O)cn1c23.C[C@H]1COc2c(N3CCN(C)CC3)c(F)cc3c(=O)c(C(=O)O)cn1c23.O` [LEVOFLOXACIN], the “MIC=<90” value in test [1] was determined as 2 µg/mL; in test [2], 1 µg/mL.
Consider `CC1COc2c(N3CCN(C)CC3)c(F)cc3c(=O)c(C(=O)O)cn1c23` (configuration not stated) [OFLOXACIN], for which the “MIC=<90” value in test [1] was 4 µg/mL (≈ 11.1 µM); in test [2] it was 8 µg/mL (≈ 22.1 µM); in test [3], 0.5 µg/mL (≈ 1.38 µM); in test [4], 0.5 µg/mL (≈ 1.38 µM).
As for `CO[C@H]1/C=C/O[C@@]2(C)Oc3c(C)c(O)c4c(O)c(c(/C=N/N5CCN(C)CC5)c(O)c4c3C2=O)NC(=O)/C(C)=C\C=C\[C@H](C)[C@H](O)[C@@H](C)[C@@H](O)[C@@H](C)[C@H](OC(C)=O)[C@@H]1C` [RIFAMPIN], the “MIC=<90” value in test [1] is >128 µg/mL; in test [2] it was >128 µg/mL; in test [3] it was 4 µg/mL (≈ 4.86 µM); in test [4] it was 128 µg/mL (≈ 156 µM).
